Experimental data as given in ChEMBL document CHEMBL3232843, “Novel pyrrolidine diketopiperazines selectively inhibit melanoma cells via induction of late-onset apoptosis” (J Med Chem, 2014).
Active and inactive are the calls of the source. No cut-off for these calls is given here.

Assays:
M14 [1] = experiment: Cytotoxicity against human M14 cells at 100 uM after 72 hrs by CellTiter-Glo luminescence assay; type: functional; conditions: M14, 72 h
In short: (§1)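 1250 cells per well in serum-free medium (F12 for CHO-K1 and A549, DMEM for M14). Compounds given as 10-point 1:3 serial dilutions from a 300 µM stock, plus a gefitinib control. Incubated 72 h at 37 °C, 5% CO2. CellTiter-Glo added for 15 min at room temperature, then luminescence read. Viability normalized to media-only wells (0%) and 1% DMSO wells (100%). Run in triplicate.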

[2] = Cytotoxicity against CHOK1 cells at 100 uM after 72 hrs by CellTiter-Glo luminescence assay; type: cell-based, Cricetulus griseus; conditions: chinese hamster, CHO-K1 cells; read-out: INH; in short: as §1
A549 = experiment: Cytotoxicity against human A549 cells at 100 uM after 72 hrs by CellTiter-Glo luminescence assay; type: functional; conditions: A549, 72 h; in short: as §1
M14 [3] = experiment: Cytotoxicity against human M14 cells expressing […] mutant; type: functional, cell-based
[4] = Cytotoxicity against human M262 cells expressing B-raf V600E mutant; type: functional, cell-based
[5] = Cytotoxicity against human M238 cells expressing B-raf V600E mutant; type: functional, cell-based
[6] = Cytotoxicity against human M249 cells expressing B-raf V600E mutant; type: functional, cell-based
[7] = Cytotoxicity against human M229 cells expressing B-raf V600E mutant; type: functional, cell-based
SK-MEL-28 = experiment: Cytotoxicity against human SK-MEL-28 cells expressing B-raf V600E mutant; type: functional, cell-based
[8] = Cytotoxicity against human M263 cells expressing B-raf V600E mutant; type: functional, cell-based
[9] = Cytotoxicity against human M321 cells expressing B-raf V600E mutant; type: functional, cell-based
M14 [10] = experiment: Induction of apoptosis human M14 cells assessed as caspase activity at 100 uM after 4 to 72 hrs using DEVD peptide as substrate by ApoTox-Glo triplex assay; type: functional, cell-based
In short: (§2)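 M14 #5 cells, 1250 per well in serum-free DMEM, pre-incubated 4 h at 37 °C, 5% CO2. Compounds added as 1:3 serial dilutions; incubated 4, 24, 48 and 72 h. Per time point, a reagent containing 400 µM GF-AFC (live-cell protease) and 400 µM bis-AAF-R110 (dead-cell protease) was added for 30 min at 37 °C, then fluorescence was read. Caspase-Glo 3/7 was added next, 30 min at room temperature, then luminescence.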

M14 [11] = experiment: Cytotoxicity against human M14 cells assessed as cell viability after 4 hrs using GF-AFC as substrate by ApoTox-Glo triplex assay; type: functional, cell-based; in short: as §2
M14 [12] = experiment: Cytotoxicity against human M14 cells assessed as cell viability after 24 hrs using GF-AFC as substrate by ApoTox-Glo triplex assay; type: functional, cell-based
In short: (§3)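 M14 cells, 1250 per well, in serum-free DMEM, settled 4 h, then given 1:3 serial dilutions. Ionomycin, terfenadine and panobinostat were the controls. Incubated 4, 24, 48 or 72 h at 37 °C. A reagent containing 400 µM GF-AFC (live-cell protease, ex 400/em 505 nm) and 400 µM bis-AAF-R110 (dead-cell protease, ex 485/em 520 nm) was applied for 30 min at 37 °C. Caspase-Glo 3/7 (DEVD) luminescence was then read after 30 min at room temperature.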

M14 [13] = experiment: Induction of apoptosis human M14 cells assessed as caspase activity after 24 to 48 hrs using DEVD peptide as substrate by ApoTox-Glo triplex assay; type: functional, cell-based; in short: as §3
M14 [14] = experiment: Cytotoxicity against human M14 cells assessed as cell viability at 100 uM after 4 hrs using bis-AAF-R110 as substrate by ApoTox-Glo triplex assay; type: functional, cell-based; in short: as §3
M14 [15] = experiment: Induction of apoptosis human M14 cells assessed as caspase activity at 100 uM after 4 hrs using DEVD peptide as substrate by ApoTox-Glo triplex assay; type: functional, cell-based; in short: as §3
M14 [16] = experiment: Cytotoxicity against human M14 cells assessed as cell viability at 100 uM after 4 hrs using GF-AFC as substrate by ApoTox-Glo triplex assay; type: functional, cell-based; in short: as §3

Work on `CCC[C@@H]1CNC(=O)C(=O)N1C[C@@H]1CCCN1C[C@@H](Cc1ccc(O)cc1)N1C[C@H](Cc2ccc(O)cc2)N(CC(CC)c2ccccc2)C(=O)C1=O` (stereo not given in full) yielded an inhibition at 100 µM (M14 [1]) of 7%, a cytotoxicity at 72 h, 100 µM [2] of 48% and an inhibition at 100 µM (A549) of 4%.
For `CCC[C@@H]1CNC(=O)C(=O)N1C[C@@H]1CCCN1C[C@@H](Cc1ccc(O)cc1)N1C[C@H](Cc2ccc(O)cc2)N(CC2CCCC2)C(=O)C1=O`, the inhibition at 100 µM (M14 [1]) was 23%, the cytotoxicity at 72 h, 100 µM [2] was 19% and the inhibition at 100 µM (A549) was 16%.
In the case of `CCC[C@@H]1CNC(=O)C(=O)N1C[C@@H]1CCCN1C[C@H](Cc1ccc(O)cc1)N1C[C@H](Cc2ccc(O)cc2)N(CC(CC)c2ccccc2)C(=O)C1=O` (stereo not given in full), the inhibition at 100 µM (M14 [1]) is reported as 10%, the cytotoxicity at 72 h, 100 µM [2] is reported as 27% and the inhibition at 100 µM (A549) is reported as 0%.
For `CCCS(=O)(=O)Nc1ccc(F)c(C(=O)c2c[nH]c3ncc(-c4ccc(Cl)cc4)cc23)c1F` [VEMURAFENIB], the IC50 (M14 [3]) was 150 nM, the IC50 [4] was 100 nM and the IC50 [5] was 100 nM. The IC50 [6] was 100 nM, the IC50 [7] was 100 nM and the IC50 (SK-MEL-28) was 100 nM. For the same compound, the IC50 [8] was 100 nM and the IC50 [9] was 100 nM.
For `CCC[C@@H]1CNC(=O)C(=O)N1C[C@@H]1CCCN1C[C@H](Cc1ccc(O)cc1)N1C[C@@H](Cc2ccc(O)cc2)N(CC(CC)c2ccccc2)C(=O)C1=O` (stereo not given in full), the cytotoxicity at 72 h, 100 µM [2] was 0%.
For `C[C@H](CCC(=O)O)C[C@H](C)C[C@H](C)C(=O)/C=C(\O)[C@H](C)C[C@H](C)C/C=C/[C@@H](C)[C@@H](O)[C@@H](C)[C@@H](O)C[C@@H]1CC[C@@](C)([C@H]2CC[C@@](C)([C@@H](C)O)O2)O1`, the Activity (M14 [10]) was “inactive” and the Activity (M14 [11]) was “Dose-dependent effect”.
With `Cc1[nH]c2ccccc2c1CCNCc1ccc(/C=C/C(=O)NO)cc1` the Activity (M14 [12]) was “Dose-dependent effect”, the Activity (M14 [13]) was “Active” and the Activity (M14 [14]) was “inactive”. For the same compound, the Activity (M14 [15]) was “inactive” and the Activity (M14 [16]) was “inactive”.
